Laboratory results as given in ChEMBL document CHEMBL1122934, “Angiotensin-converting enzyme inhibitors. New orally active antihypertensive (mercaptoalkanoyl)- and [(acylthio)alkanoyl]glycine derivatives” (J Med Chem, 1985).

Columns and labels:
[1] = target: T1, Angiotensin-converting enzyme (Oryctolagus cuniculus, UniProt P12822); test: In vitro inhibitory activity against rabbit lung Angiotensin I converting enzyme at pH 8.3
T1 sequence (P12822 whole entry): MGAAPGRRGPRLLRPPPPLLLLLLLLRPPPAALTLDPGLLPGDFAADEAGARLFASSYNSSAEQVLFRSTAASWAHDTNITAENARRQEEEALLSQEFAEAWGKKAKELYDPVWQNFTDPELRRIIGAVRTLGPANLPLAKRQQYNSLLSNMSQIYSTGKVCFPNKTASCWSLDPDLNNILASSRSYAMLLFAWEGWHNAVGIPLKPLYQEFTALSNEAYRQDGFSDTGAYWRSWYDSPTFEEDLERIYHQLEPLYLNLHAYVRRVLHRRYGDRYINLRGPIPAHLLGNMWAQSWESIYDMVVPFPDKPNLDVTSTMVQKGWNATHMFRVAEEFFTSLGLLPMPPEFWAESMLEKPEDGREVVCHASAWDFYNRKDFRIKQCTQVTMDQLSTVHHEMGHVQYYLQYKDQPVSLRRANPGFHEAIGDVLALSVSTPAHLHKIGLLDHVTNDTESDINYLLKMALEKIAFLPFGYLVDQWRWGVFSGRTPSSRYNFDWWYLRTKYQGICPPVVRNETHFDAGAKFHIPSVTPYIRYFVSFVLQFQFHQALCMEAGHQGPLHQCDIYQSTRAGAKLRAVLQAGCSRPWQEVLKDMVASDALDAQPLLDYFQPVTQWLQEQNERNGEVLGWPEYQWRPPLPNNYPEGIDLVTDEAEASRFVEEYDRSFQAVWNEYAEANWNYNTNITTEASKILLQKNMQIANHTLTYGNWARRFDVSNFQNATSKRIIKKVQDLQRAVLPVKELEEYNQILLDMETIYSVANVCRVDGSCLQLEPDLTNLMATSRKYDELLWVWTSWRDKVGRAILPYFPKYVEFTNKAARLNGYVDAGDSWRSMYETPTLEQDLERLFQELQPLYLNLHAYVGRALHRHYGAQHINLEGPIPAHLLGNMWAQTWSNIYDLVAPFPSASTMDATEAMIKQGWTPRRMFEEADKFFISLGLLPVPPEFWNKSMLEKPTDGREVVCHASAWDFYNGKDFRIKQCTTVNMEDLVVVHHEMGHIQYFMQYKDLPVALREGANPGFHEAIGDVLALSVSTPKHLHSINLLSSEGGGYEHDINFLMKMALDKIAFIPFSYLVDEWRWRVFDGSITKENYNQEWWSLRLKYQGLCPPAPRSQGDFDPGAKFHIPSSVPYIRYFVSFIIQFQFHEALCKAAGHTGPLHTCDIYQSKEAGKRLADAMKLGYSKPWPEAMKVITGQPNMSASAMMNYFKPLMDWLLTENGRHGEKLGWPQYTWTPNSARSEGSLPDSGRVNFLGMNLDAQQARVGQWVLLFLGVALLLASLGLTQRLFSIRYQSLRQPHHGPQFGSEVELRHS

[2] = target: T2, Angiotensin-converting enzyme (Rattus norvegicus) (UniProt P47820); test: Peroral dose required to inhibit angiotensin I induced vasopressor response in normotensive conscious rats; type: functional
T2 sequence (whole entry): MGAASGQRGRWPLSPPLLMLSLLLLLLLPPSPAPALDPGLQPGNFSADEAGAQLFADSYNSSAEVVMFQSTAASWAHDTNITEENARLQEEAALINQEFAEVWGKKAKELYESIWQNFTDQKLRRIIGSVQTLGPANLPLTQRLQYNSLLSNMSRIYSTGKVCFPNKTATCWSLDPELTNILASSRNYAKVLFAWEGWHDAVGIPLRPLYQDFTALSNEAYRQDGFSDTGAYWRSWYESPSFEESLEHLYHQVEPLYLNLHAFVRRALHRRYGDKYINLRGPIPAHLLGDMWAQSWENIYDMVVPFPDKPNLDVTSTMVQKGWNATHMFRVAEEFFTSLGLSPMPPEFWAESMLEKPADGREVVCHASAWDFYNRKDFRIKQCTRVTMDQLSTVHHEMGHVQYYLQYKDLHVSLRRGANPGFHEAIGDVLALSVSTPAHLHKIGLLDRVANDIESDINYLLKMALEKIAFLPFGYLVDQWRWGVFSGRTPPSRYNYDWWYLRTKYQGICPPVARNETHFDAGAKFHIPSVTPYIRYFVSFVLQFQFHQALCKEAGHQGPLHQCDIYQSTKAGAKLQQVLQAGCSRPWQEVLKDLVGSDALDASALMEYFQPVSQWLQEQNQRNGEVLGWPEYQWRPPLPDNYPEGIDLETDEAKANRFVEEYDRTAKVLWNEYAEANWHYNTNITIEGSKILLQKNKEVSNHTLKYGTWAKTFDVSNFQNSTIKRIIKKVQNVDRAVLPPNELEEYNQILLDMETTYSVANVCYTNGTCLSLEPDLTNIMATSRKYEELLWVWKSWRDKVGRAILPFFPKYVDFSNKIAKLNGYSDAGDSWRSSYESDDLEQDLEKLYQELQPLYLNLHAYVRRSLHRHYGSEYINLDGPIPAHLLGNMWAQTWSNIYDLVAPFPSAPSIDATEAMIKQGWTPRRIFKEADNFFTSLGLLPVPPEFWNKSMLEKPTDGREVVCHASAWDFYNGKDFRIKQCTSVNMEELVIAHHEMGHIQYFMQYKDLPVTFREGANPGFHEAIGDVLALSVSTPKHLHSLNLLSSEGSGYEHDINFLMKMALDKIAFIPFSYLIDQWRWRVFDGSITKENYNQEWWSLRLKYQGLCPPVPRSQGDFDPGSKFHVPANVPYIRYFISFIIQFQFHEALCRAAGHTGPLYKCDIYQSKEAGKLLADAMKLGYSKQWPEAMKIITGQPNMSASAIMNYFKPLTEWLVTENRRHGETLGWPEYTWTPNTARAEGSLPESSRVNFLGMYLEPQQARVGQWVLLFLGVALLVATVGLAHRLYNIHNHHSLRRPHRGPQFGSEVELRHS
How it was run: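 Male normotensive rats with aortic and vena caval catheters, used ≥6 days later while restrained; angiotensins I and II 0.25 μg/kg iv every 10 min. One oral inhibitor dose in 0.5% gum tragacanth suspension; angiotensin I repeated every 10 min for ≥2 h. Maximum inhibition as % of initial response; ID50 from dose-response plot.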

Compound	IC50 [1]	ID50 [2]
CC(CS)C(=O)N(CC(=O)O)Cc1cccs1 (stereo not drawn)	55 nM	–
CC(=O)SCC(C)C(=O)N(CC(=O)O)c1ccc(F)cc1 (stereo not drawn)	600 nM	–
CC(=O)SCC(C)C(=O)N(CC(=O)O)c1ccc(C(C)C)cc1 (stereo not drawn)	60 nM	–
CC(CS)C(=O)N(CC(=O)O)CC1CCCO1 (stereo not drawn)	130 nM	–
CC(=O)SCC(C)C(=O)N(CC(=O)O)C(C)C (stereo not drawn)	5900 nM	–
CCCCc1ccc(N(CC(=O)O)C(=O)C(C)CSC(C)=O)cc1 (stereo not drawn)	64 nM	–
CC(=O)SCC(C)C(=O)N(CC(=O)O)C1CCCC1 (stereo not drawn)	82 nM	0.15 mg/kg
CC(=O)SCC(C)C(=O)N(CC(=O)O)C1CC2CCC1C2 (stereo in doubt; 30) [listing 1 of 2 here]	–	0.06 mg/kg
CC(=O)SCC(C)C(=O)N(CC(=O)O)C1CC2CCC1C2 (stereo in doubt; 30) [listing 2 of 2 here]	20 nM	–
CC(=O)SCC(C)C(=O)N(CC(=O)O)CC1CCCO1 (stereo not drawn)	1900 nM	–
CC(=O)SCC(C)C(=O)N(CC(=O)O)C1CCC1 (stereo not drawn)	220 nM	–
C[C@@H](CSC(=O)C(C)(C)C)C(=O)N(CC(=O)O)C1CCCC1	> 100000 nM	25 mg/kg
CC(=O)SCC(C)C(=O)N(CC(=O)O)c1cc(C)cc(C)c1 (stereo not drawn)	44 nM	–
CC(CS)C(=O)N(CC(=O)O)CC1CC2CC(C1C)C2(C)C (stereo not drawn)	440 nM	–
C#CCN(CC(=O)O)C(=O)C(C)CS (stereo not drawn)	270 nM	–
CC(=O)SCC(C)C(=O)N(CC(=O)O)C1CCCCC1 (stereo not drawn)	270 nM	–
CC(=O)SCC(C)C(=O)N(CC(=O)O)C1CCC2CC1C2(C)C (stereo not drawn)	45 nM	–
CC(CS)C(=O)N(C)CC(=O)O (stereo not drawn)	130 nM	–
CC(CS)C(=O)N(CC(=O)O)C[C@H]1CC2CC(C1C)C2(C)C (stereo partly drawn)	160 nM	–
Cc1cccc(N(CC(=O)O)C(=O)C(C)CS)c1 (stereo not drawn)	19 nM	–

Compound	IC50 [1]	ID50 [2]
CC(=O)SCC(C)C(=O)N(CC(=O)O)c1ccccc1 (stereo not drawn)	300 nM	0.2 mg/kg
CC(=O)SCC(C)C(=O)N(CC(=O)O)c1ccc2c(c1)CCC2 (stereo not drawn)	48 nM	1.5 mg/kg
CC(CS)C(=O)N(CC(=O)O)C1CCCCC1 (stereo not drawn)	–	0.1 mg/kg
CC(CS)C(=O)N(CC(=O)O)C1CCCCCC1 (stereo not drawn)	–	0.05 mg/kg
CC(=O)SCC(C)C(=O)N(CC(=O)O)c1cccc(C)c1 (stereo not drawn)	75 nM	0.15 mg/kg
Cc1ccc(N(CC(=O)O)C(=O)C(C)CS)cc1 (stereo not drawn)	5 nM	–
C#CCN(CC(=O)O)C(=O)C(C)CSC(C)=O (stereo not drawn)	4500 nM	–
CC(=O)SCC(C)C(=O)N(CC(=O)O)Cc1ccco1 (stereo not drawn)	700 nM	–
CC(=O)SCC(C)C(=O)N(CC(=O)O)c1ccc(C)cc1 (stereo not drawn)	130 nM	0.15 mg/kg
CSCCCN(CC(=O)O)C(=O)C(C)CSC(C)=O (stereo not drawn)	900 nM	1.5 mg/kg
CC(=O)SCC(C)C(=O)N(CC(=O)O)C1CCCCCC1 (stereo not drawn)	–	0.06 mg/kg
CC(=O)SCC(C)C(=O)N(CC(=O)O)c1ccccc1C (stereo not drawn)	550 nM	–
CC(CSC(=O)CC(C)(C)C)C(=O)N(CC(=O)O)C1CCCC1 (stereo not drawn)	15000 nM	1.2 mg/kg
CC(=O)SCC(C)C(=O)N(C1CC1)C(C)C(=O)O (stereo not drawn)	220 nM	–
CSc1cccc(N(CC(=O)O)C(=O)C(C)CSC(C)=O)c1 (stereo not drawn)	75 nM	–
CC(CS)C(=O)N(CC(=O)O)C1CC1 (stereo not drawn)	30 nM	0.3 mg/kg
CC(S)C(=O)NCC(=O)O (stereo not drawn) [TIOPRONIN]	1900 nM	–
CC(CS)C(=O)N(CC(=O)O)C1CCCC1 (stereo not drawn)	–	0.15 mg/kg
CC(CS)C(=O)N(CC(=O)O)C1CCC1 (stereo not drawn)	18 nM	0.3 mg/kg
Cc1cc(C)cc(N(CC(=O)O)C(=O)C(C)CS)c1 (stereo not drawn)	44 nM	–

Compound	IC50 [1]	ID50 [2]
CC(=O)SCC(C)C(=O)N(CC(=O)O)C[C@H]1CC2CC(C1C)C2(C)C (stereo partly drawn)	140 nM	–
CC(CS)C(=O)N(CC(=O)O)Cc1ccco1 (stereo not drawn)	170 nM	–
CCN(CC(=O)O)C(=O)C(C)CS (stereo not drawn)	75 nM	–
CC(=O)SCC(C)C(=O)N(CC(=O)O)C1CCS(=O)(=O)C1 (stereo not drawn)	280 nM	–
CC(CS)C(=O)N(CC(=O)O)C(C)C (stereo not drawn)	72 nM	–
CC(CS)C(=O)N(CC(=O)O)C1Cc2ccccc2C1 (stereo not drawn)	–	0.15 mg/kg
CC(=O)SCC(C)C(=O)N(CC(=O)O)C1CC2CCC1C2 (stereo in doubt; 31)	52 nM	–
CC(=O)SCC(C)C(=O)N(CC(=O)O)C1Cc2ccccc2C1 (stereo not drawn)	340 nM	–
CC(CS)C(=O)N(C1CC1)C(C)C(=O)O (stereo not drawn)	79 nM	–
CC(CS)C(=O)N(CC(=O)O)C1CCS(=O)(=O)C1 (stereo not drawn)	280 nM	–
CC(CSC(=O)C(C)(C)C)C(=O)N(CC(=O)O)C1CCCC1 (stereo not drawn)	3700 nM	0.15 mg/kg
CCN1CCCC1CN(CC(=O)O)C(=O)C(C)CS (stereo not drawn)	640 nM	–
CC(=O)SCC(C)C(=O)N(CC(=O)O)C1CC1 (stereo not drawn)	540 nM	0.2 mg/kg
CC(CS)C(=O)NCC(=O)O (stereo not drawn)	210 nM	–
CC(=O)SCC(C)C(=O)N(CC(=O)O)CC1CC2CC(C1C)C2(C)C (stereo not drawn)	85 nM	–
COc1cccc(N(CC(=O)O)C(=O)C(C)CSC(C)=O)c1 (stereo not drawn)	110 nM	–
CC(CS)C(=O)N(CC(=O)O)C1CC2CCC1C2 (stereo not drawn)	32 nM	0.1 mg/kg
Cc1ccccc1N(CC(=O)O)C(=O)C(C)CS (stereo not drawn)	120 nM	–
CC(=O)SCC(C)C(=O)N(CC(=O)O)c1cccc(F)c1 (stereo not drawn)	51 nM	–
CC(=O)SCC(C)C(=O)N(CC(=O)O)Cc1cccs1 (stereo not drawn)	750 nM	–
